Results from ChEMBL document CHEMBL3877330, “Synthesis and Antitumor Activity Evaluation of a Novel Combi-nitrosourea Prodrug: BGCNU” (ACS Med Chem Lett, 2017).
pIC50: −log10 of the molar value.

How the values were obtained:
[1] = Cytotoxicity against AGT-positive human SF763 cells assessed as reduction in cell viability measured after 24 hrs by CCK8 assay; format: functional, cell-based; conditions: SF763, 24 h
[2] = Potency index, ratio of ACNU IC50 to test compound IC50 for AGT-positive human SF763 cells; format: functional
Summary of the method: (§1)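 Cell survival curves were run in human glioma cells, with SF763 high in AGT and SF126 lacking AGT. IC50 values came from the curves. The index is the IC50 of ACNU or BCNU alone divided by the test compound's IC50.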

[3] = Potency index, ratio of ACNU IC50 in combination with O6-BG to test compound IC50 for AGT-positive human SF763 cells; format: functional
Summary of the method: (§2)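 Survival curves were run in AGT-high human glioma SF763 cells. […] The index is the IC50 of the combination divided by the test compound's IC50.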

[4] = Potency index, ratio of BCNU IC50 to test compound IC50 for AGT-positive human SF763 cells; format: functional; summary of the method: as §1
[5] = Potency index, ratio of BCNU IC50 in combination with O6-BG to test compound IC50 for AGT-positive human SF763 cells; format: functional; summary of the method: as §2
[6] = Cytotoxicity against AGT-positive human SF767 cells assessed as reduction in cell viability measured after 24 hrs by CCK8 assay; format: functional, cell-based; conditions: SF767, 24 h
[7] = Cytotoxicity against AGT-deficient human SF126 cells assessed as reduction in cell viability measured after 24 hrs by CCK8 assay; format: functional, cell-based; conditions: SF-126, 24 h
SF-126 [8] = assay: Potency index, ratio of ACNU IC50 to test compound IC50 for AGT-deficient human SF126 cells; format: functional; summary of the method: as §1
[9] = target: T1, Methylated-DNA--protein-cysteine methyltransferase (Homo sapiens) (UniProt P16455); assay: Inhibition of AGT in human SF763 cells assessed as increase in dG-dC crosslinking incubated for 12 hrs by HPLC-ESI-MS/MS analysis; format: cell-based
T1 sequence (whole entry): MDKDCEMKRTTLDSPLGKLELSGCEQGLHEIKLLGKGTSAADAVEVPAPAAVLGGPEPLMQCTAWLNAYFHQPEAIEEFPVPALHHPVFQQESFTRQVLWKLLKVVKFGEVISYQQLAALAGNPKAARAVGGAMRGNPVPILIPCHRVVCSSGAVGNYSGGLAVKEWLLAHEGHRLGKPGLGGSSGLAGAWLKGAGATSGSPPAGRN
Summary of the method: (§3)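 Glioma cells exposed to drug at 0.1, 0.2, 0.4 and 0.6 mM. Genomic DNA then extracted and dG-dC interstrand cross-link levels quantified by HPLC-ESI-MS/MS. Triplicate determinations (n=3) per concentration.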

[10] = target: T1, Methylated-DNA--protein-cysteine methyltransferase (Homo sapiens); assay: Inhibition of AGT in human SF767 cells assessed as increase in dG-dC crosslinking incubated for 12 hrs by HPLC-ESI-MS/MS analysis; format: cell-based; summary of the method: as §3
SF-126 [11] = assay: Binding affinity to DNA in AGT-deficient human SF126 cells assessed as increase in dG-dC crosslinking incubated for 12 hrs by HPLC-ESI-MS/MS analysis; format: cell-based; summary of the method: as §3
Bos taurus = organism: Bos taurus; assay: Binding affinity to calf thymus DNA assessed as increase in dG-dC crosslinking incubated for 12 hrs under dark condition by HPLC-ESI-MS/MS analysis
Summary of the method: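 Calf thymus DNA treated directly with drug at 0.1, 0.2, 0.4 and 0.6 mM. dG-dC cross-link levels measured by HPLC-ESI-MS/MS.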

[12] = n-Octanol/water partition coefficient, log P of the compound at 2 mM by HPLC analysis; format: physicochemical
[13] = Cytotoxicity against AGT-positive human SF763 cells assessed as reduction in cell viability pretreated with O6-BG for 2 hrs followed by addition of compound measured after 24 hrs by CCK8 assay; format: functional, cell-based
Summary of the method: (§4)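 Nitrosourea combined with 20 µM O6-BG. Survival curves were generated for the glioma cells across a range of drug concentrations, and IC50 was read from those curves.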

[14] = Cytotoxicity against AGT-positive human SF767 cells assessed as reduction in cell viability pretreated with O6-BG for 2 hrs followed by addition of compound measured after 24 hrs by CCK8 assay; format: functional, cell-based; summary of the method: as §4
[15] = Cytotoxicity against AGT-deficient human SF126 cells assessed as reduction in cell viability pretreated with O6-BG for 2 hrs followed by addition of compound measured after 24 hrs by CCK8 assay; format: functional, cell-based; conditions: SF-126; summary of the method: as §4

Nc1nc(OCc2ccccc2)c2ncn(CCNC(=O)N(CCCl)N=O)c2n1
pIC50 [1]: 4.22 | Ratio IC50 [2]: 27 | Ratio IC50 [3]: 17 | Ratio IC50 [4]: 5.8 | Ratio IC50 [5]: 3.3 | pIC50 [6]: 4.24 | pIC50 [7]: 4.28 | Ratio IC50 (SF-126 [8]): 7 - 9 | inhibition [9]: Dose-dependent effect | inhibition [10]: Dose-dependent effect | Activity (SF-126 [11]): Dose-dependent effect | Activity (Bos taurus): Dose-dependent effect | logP at 2000 µM [12]: 1.81

O=NN(CCCl)C(=O)NCCCl [CARMUSTINE]
pIC50 [1]: 3.46 | pIC50 [13]: 3.70 | pIC50 [6]: 3.89 | pIC50 [14]: 3.92 | pIC50 [7]: 4.07 | pIC50 [15]: 4.26 | inhibition [9]: Dose-dependent effect | inhibition [10]: Dose-dependent effect | Activity (SF-126 [11]): Dose-dependent effect | Activity (Bos taurus): Dose-dependent effect

Cc1ncc(CNC(=O)N(CCCl)N=O)c(N)n1 [NIMUSTINE]
pIC50 [1]: 2.80 | pIC50 [6]: 3.24 | pIC50 [14]: 3.40 | pIC50 [7]: 3.35 | pIC50 [15]: 3.44 | inhibition [9]: Dose-dependent effect | inhibition [10]: Dose-dependent effect | Activity (SF-126 [11]): Dose-dependent effect | Activity (Bos taurus): Dose-dependent effect
